CHO parental Ca – ATP-evoked calcium signal inhibitors, parental CHO, primary screen, counter-screen for OX1R antagonist project, cell-based, fluorescence, Fluo-8 calcium dye; parental CHO-K1, ATP-induced calcium, Fluo-8 fluorescence; inhibition, % at 5.6 µM; actives 0.63% (n = 330,000); AID 463079, 2010;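 active = inhibition above that plate's mean sample inhibition plus 3 SD, cut at about 26% in these data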;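 also: 0% = ATP-challenged DMSO wells and 100% = DMSO wells without ATP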
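Assay system – parental CHO cells · Reagent – ATP stimulus · Detection – intracellular calcium via Fluo-8 no-wash fluorescent dye · Evaluation – percent inhibition of ATP-evoked calcium rise, normalized to controls · Controls – ATP wells versus no-ATP DMSO wells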
CHO-K1 Ca PAM – nonselective calcium activators in parental CHO-K1 cells, primary screen, counter-screen for M1 PAM project, cell-based, Fluo-8 calcium fluorescence, full deck, 1536-well; ATP EC20; 0% at ATP EC20, 100% at ATP max; activation, % at 3 µM; actives 0.02% (n = 360,000); AID 602247, 2012;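 active = activation above the run cutoff, the mean activation of all test compounds plus 3 SD, cut at about 40% in these data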;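 also: peak over basal fluorescence ratio in a 140 s read after ATP addition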
CHO-K1 Ca antag – counter-screen for M1 antagonists: effect in parental CHO-K1 cells | AID 602250 | inhibition, % at 3 µM | ATP-induced calcium, Fluo-8 fluorescence | actives 0.6% (n = 360,000);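 active = inhibition above a per-plate cutoff, the plate's mean sample inhibition plus 3 SD, cut at about 24% in these data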;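 also: 0% = DMSO plus EC80 ATP and 100% = DMSO alone without ATP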
CHO-K1 Ca ag – counter-screen for M1 agonists: effect in parental CHO-K1 cells; actives 0.48% (n = 360,000); Fluo-8 calcium fluorescence; scaled to maximal ATP response, vehicle zero; AID 602248, 2012; activation, % at 3 µM; in the data active = activation above about 15%;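 also: untransfected CHO-K1 host cells lacking M1 receptor as counterscreen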
OX1R antag-1 – OX1R (HCRTR1) antagonists, primary screen, fluorescence, CHO/OX1R cells, Fluo-8 calcium, orexin A | actives 0.43% (n = 330,000) | Fluo-8 calcium fluorescence | inhibition, % at 5 µM;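 active = inhibition above its plate's threshold, mean inhibition of all tested compounds on the plate plus 3 SD, cut at about 37% in these data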;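 also: 0% = orexin A challenge wells and 100% = SB-334867-A antagonist wells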
Target sequence (O43613 whole entry, looked up): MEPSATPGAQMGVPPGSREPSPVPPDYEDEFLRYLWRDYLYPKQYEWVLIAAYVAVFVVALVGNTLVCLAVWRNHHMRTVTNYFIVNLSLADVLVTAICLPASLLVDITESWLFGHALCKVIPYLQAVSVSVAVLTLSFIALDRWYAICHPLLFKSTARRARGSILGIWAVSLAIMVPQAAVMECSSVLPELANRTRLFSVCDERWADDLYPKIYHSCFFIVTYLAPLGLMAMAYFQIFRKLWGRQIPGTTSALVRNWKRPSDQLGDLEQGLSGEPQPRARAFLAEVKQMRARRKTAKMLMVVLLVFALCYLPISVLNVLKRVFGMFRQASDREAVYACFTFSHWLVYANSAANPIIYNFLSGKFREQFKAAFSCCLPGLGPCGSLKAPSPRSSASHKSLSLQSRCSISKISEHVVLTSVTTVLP
OX1R antag-2 – antagonists of human orexin 1 receptor (OX1R); OX1R-expressing cells, FRET antagonist read-out; AID 485270, 2010; actives 1.8% (n = 330,000); inhibition, % at 6.6 µM; Orexin/Hypocretin receptor type 1 (Homo sapiens), O43613; in the data active = inhibition mostly above about 38%, no sharp cut-off; inactive = mostly below about 40%;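 also: 0% = agonist challenge alone and 100% = reference antagonist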
Numbers without * were called inactive; · = no result given. In the library only some 2.9% were active in any assay of this set; here they are far more common.

SMILES	CHO parental Ca	CHO-K1 Ca PAM	CHO-K1 Ca antag	CHO-K1 Ca ag	OX1R antag-1	OX1R antag-2
O=C1CC[C@@]23CCCN2C(=O)CCCC3C1 (stereo partly drawn)	-2.1	17.2	-15.1	0.3	-12.9	1.4
CCOC(=O)C1=C(COC(=O)CCOc2cc(C)ccc2C)NC(=O)NC1C (stereo not drawn)	-28.7	6.3	-4.8	1.3	-21.4	13.4
O=C(Nc1cccc(S(=O)(=O)N2CCCCC2)c1)C1CCCN1S(=O)(=O)c1ccccc1F (stereo not drawn)	-12.3	0.9	-17.7	3.0	25.4	27.9*
CN(Cc1ccc(C(C)(C)C)cc1)C(=O)Cc1ccc(S(=O)(=O)N2CCOCC2)s1	-22.3	11.5	-1.1	5.0	2.1	10.6
O=C(O)c1cc(Br)ccc1NS(=O)(=O)c1cccc2nsnc12	-4.5	-25.1	27.3*	-0.9	-18.4	5.0
COc1ccccc1NS(=O)(=O)c1cccc(NC(=O)Nc2ccccc2)c1	23.2	-8.7	37.0*	18.4*	44.1*	23.2
COc1ccc(CCNC(=O)C2CCC(=O)N(CCc3ccc(OC)cc3)C2)cc1 (stereo not drawn)	-12.7	-11.0	5.0	0.8	-16.8	-2.8
CCNC(=O)Cc1c(OC)ccc2cc(Br)ccc12	-8.5	8.1	-5.4	-0.4	-17.9	3.6
Cc1ccc(C)c(OCCC(=O)OCC(=O)NNC(=O)c2ccccc2)c1	-13.5	-8.0	6.5	0.6	-3.0	5.2
Cc1cc(-c2ccc(C)c(S(=O)(=O)NCCCN3CCN(c4ccccc4)CC3)c2)on1	-9.5	-8.6	18.2	11.1	-10.2	4.4
CS(=O)(=O)c1cccc(NC(=O)C2CCCN2S(=O)(=O)c2ccc(F)cc2)c1 (stereo not drawn)	-3.2	15.8	-19.7	1.5	19.9	54.9*
Cc1ccccc1NC(=S)N(Cc1ccccc1)Cc1cccnc1	-26.0	17.9	-18.4	0.3	-60.4	11.2
Cc1ccc(S(=O)(=O)NCC(=O)OCC(=O)N(C)C2CCS(=O)(=O)C2)cc1 (stereo not drawn)	-8.8	5.2	-6.0	2.1	-9.5	-0.9
O=C(Nc1ccccc1N1CCCCC1)c1cccc([N+](=O)[O-])c1	-24.5	9.4	-16.6	1.5	-46.3	18.9
O=C(CCl)NC1(C(=O)O)CCCC1	·	4.6	-6.5	0.0	·	·
Cc1ccc(Cl)c2c1=NC(=O)C=2c1[nH]c(=S)[nH]c1O	-12.0	12.4	4.7	17.1*	-20.2	39.1
O=C(NCC(=O)N1CCCC(C(F)(F)F)C1)c1cccs1 (stereo not drawn)	·	6.4	6.1	1.2	·	·
CCc1ccccc1N(C(C)=O)c1nc(CN=C=S)cs1	0.0	-16.2	1.6	0.7	-5.3	14.9
Cc1cc(Cl)ccc1NC(=S)NCc1ccc(F)cc1	42.5*	-1.2	-4.0	10.4	35.1	3.1
COc1ccc(OCC(=O)N/N=C2\CCCc3ccccc32)cc1	-1.2	-14.8	24.6*	3.9	0.4	3.0
CCNc1ccc(C(=O)OCC(=O)NCCN2C(=O)CSC2=O)cc1[N+](=O)[O-]	-8.1	-6.5	-5.0	-0.1	5.4	67.9*
COc1cc(/C=C/C(=O)c2ccc3c(c2)OCO3)cc(Cl)c1O	44.0*	-4.5	16.9	22.8*	48.8*	13.1
NC(=O)C1CCN(C(=O)COc2ccc(Nc3ccccc3)cc2)CC1	2.6	8.3	-1.3	0.3	2.4	51.6*
Cc1c(C(=O)OCC(=O)Nc2ccc(S(N)(=O)=O)cc2)oc2c1ccc1ccccc12	40.9*	4.4	-4.7	9.0	4.5	22.2
O=c1ccc2ccc(Oc3ccc([N+](=O)[O-])cc3[N+](=O)[O-])cc2o1	-9.1	·	·	·	-10.8	85.3*
SMILES	CHO parental Ca	CHO-K1 Ca PAM	CHO-K1 Ca antag	CHO-K1 Ca ag	OX1R antag-1	OX1R antag-2
COc1ccc(N(CC(=O)NC2CCCC2)C(=O)c2ccc(C)s2)c(OC)c1	-13.7	8.9	-14.9	2.5	-12.6	16.1
COc1cccc(OC)c1C(=O)NC(=S)Nc1cc(-c2nc3ccccc3[nH]2)ccc1Cl	-16.7	10.9	-0.1	3.4	20.1	74.3*
CCN(CC)c1ccc(NC(=O)c2cc3c(OC)cccc3[nH]2)cc1	-24.6	6.9	-10.9	0.5	-6.2	39.6*
CCOC(=O)N1CCN(c2nc(-c3cccs3)nc3ccccc23)CC1	-25.8	-0.2	-3.9	0.7	21.9	74.5*
O=C(c1[nH]ncc1-c1ccccc1)C1CO1 (stereo not drawn)	-17.9	17.0	5.0	19.4*	-14.9	3.1
CC(C)C(C(=O)NCC1CCCO1)N(C(=O)CNS(=O)(=O)c1ccccc1)c1ccc(F)cc1 (stereo not drawn)	-15.9	15.1	-13.6	1.3	-36.6	12.2
CCCCNC(=O)c1ccc2nc(CC)c(N(C)Cc3cccs3)n2c1	·	-9.4	-1.3	3.2	·	·
Cc1ccc(S(=O)(=O)N(C)C)cc1NC(=O)c1cc(-c2ccco2)nc2ccccc12	-24.8	7.9	3.7	7.4	-11.0	34.3
COc1cc(-c2cccc([C@H]3[C@@H]4C=CC[C@@H](C)[C@@H]4C(=O)N3Cc3ccccc3)c2)cc(OC)c1OC	-24.9	-8.6	-5.0	-0.2	-5.1	18.2
CC(=O)Nc1ccc(C(=O)N2CCCCC2c2cc(C(=O)NC(C)C)no2)cc1 (stereo not drawn)	·	10.9	-13.7	1.0	·	·
